These results are taken from ChEMBL document CHEMBL4400523, “Synthesis of novel pyrido[1,2-c]pyrimidine derivatives with rigidized tryptamine moiety as potential SSRI and 5-HT1A receptor ligands” (Eur J Med Chem, 2019).

Calls of active or inactive are those of the source. No cut-off for these calls is given here.

For data set [1], the target named is Sodium-dependent serotonin transporter (Rattus norvegicus, UniProt P31652). Nature of the data set: Displacement of [3H]-citalopram from SERT in rat cortex tissue measured after 60 mins by microbeta scintillation counting analysis. The method, boiled down: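 Rat cortex tissue suspension with 1.0 nM [3H]-citalopram in 50 mM Tris pH 7.7, 150 mM NaCl, 5 mM KCl. Incubated 60 min at 24 °C, in duplicate. GF/B filtration, scintillation counting. One-site fit, Ki via Cheng–Prusoff with in-house Kd.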
In general terms: Loss of bound radioactivity is the signal in a displacement assay; it reports binding, not function.

Data set [2] concerns the target 5-hydroxytryptamine receptor 2A (Homo sapiens, UniProt P28223). Nature of the data set: Displacement of [3H]-ketanserin from recombinant human 5HT2A receptor expressed in HEK293 cells measured after 1.5 hrs by microbeta scintillation counting analysis. The class given is cell-based.
Data set [3] deals with Mus musculus. Nature of the data set: Induction of hypothermia in CD-1 mouse assessed as change in body temperature at 17.5 mg/kg, ip measured after 60 mins by thermometric method (reference value: 0.1 deg C). It counts as functional, organism-based. The method, boiled down:
(§1)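 Male CD-1 mice (23–40 g), 6–8 per dose, given compound ip in 10% aqueous DMSO (10 mL/kg). Rectal temperature was read by thermometer 30, 60, 90 and 120 min after dosing. Results are expressed as change from basal temperature at experiment start. Analysis by Dunnett's test.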

Data set [4] relates to Mus musculus. Nature of the data set: Induction of hypothermia in CD-1 mouse assessed as change in body temperature at 15 mg/kg, ip measured after 90 mins by thermometric method (reference value: -0.1 to 0.1 deg C). The class given is functional, organism-based. In a few lines: as §1
The target of data set [5] is D(2) dopamine receptor (Homo sapiens, UniProt P14416). Nature of the data set: Displacement of [3H]-raclopride from recombinant human D2 receptor expressed in HEK293 cells measured after 1 hr by microbeta scintillation counting analysis. It counts as cell-based.
Data set [6] deals with Mus musculus. Nature of the data set: Induction of hypothermia in CD-1 mouse assessed as change in body temperature at 20 mg/kg, ip measured after 90 mins by thermometric method. It counts as functional, organism-based. In a few lines: as §1
Data set [7] concerns Mus musculus. Nature of the data set: Induction of hypothermia in CD-1 mouse assessed as change in body temperature at 17.5 mg/kg, ip measured after 90 mins by thermometric method (reference value: -0.1 to 0.1 deg C). It counts as functional, organism-based. The method, boiled down: as §1
In data set [8] the test system is Mus musculus. Nature of the data set: Induction of hypothermia in CD-1 mouse assessed as change in body temperature at 15 mg/kg, ip measured after 120 mins by thermometric method (reference value: -0.1 to 0.1 deg C). The class given is functional, organism-based. The method, boiled down: as §1
Data set [9] concerns Mus musculus. Nature of the data set: Induction of hypothermia in CD-1 mouse assessed as change in body temperature at 17.5 mg/kg, ip measured after 120 mins by thermometric method (reference value: -0.1 to 0.1 deg C). The class given is functional, organism-based. In a few lines:
as §1

The target of data set [10] is T1, 5-hydroxytryptamine receptor 1A (Homo sapiens, UniProt P08908).
T1 sequence (P08908 whole entry): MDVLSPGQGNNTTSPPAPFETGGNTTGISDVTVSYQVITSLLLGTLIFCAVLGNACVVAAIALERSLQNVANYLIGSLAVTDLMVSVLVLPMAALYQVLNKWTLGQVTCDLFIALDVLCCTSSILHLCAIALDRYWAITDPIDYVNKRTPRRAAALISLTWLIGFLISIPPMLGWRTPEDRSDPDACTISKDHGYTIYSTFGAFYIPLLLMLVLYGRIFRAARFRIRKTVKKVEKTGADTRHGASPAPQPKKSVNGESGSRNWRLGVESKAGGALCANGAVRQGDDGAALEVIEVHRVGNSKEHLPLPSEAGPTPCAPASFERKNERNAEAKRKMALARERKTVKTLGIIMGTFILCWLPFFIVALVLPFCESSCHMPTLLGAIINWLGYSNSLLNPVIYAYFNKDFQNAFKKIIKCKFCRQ
Nature of the data set: Displacement of [3H]-8-OH-DPAT from recombinant human 5HT1A receptor expressed in CHO cell membranes measured after 60 mins by microbeta scintillation counting analysis.

For data set [11], the system named is Mus musculus. Nature of the data set: Induction of hypothermia in CD-1 mouse assessed as change in body temperature at 5 mg/kg, ip measured after 120 mins by thermometric method. It counts as functional, organism-based. In a few lines: as §1
Data set [12] deals with 5-hydroxytryptamine receptor 6 (Homo sapiens, UniProt P50406). Nature of the data set: Displacement of [3H]-LSD from recombinant human 5HT6 receptor expressed in HEK293 cells measured after 1 hr by microbeta scintillation counting analysis. It counts as cell-based.
The subject of data set [13] is Mus musculus. Nature of the data set: Induction of hypothermia in CD-1 mouse assessed as change in body temperature at 17.5 mg/kg, ip measured after 30 mins by thermometric method (Rvb <= 0.4 deg C). It counts as functional, organism-based. The method, boiled down: as §1
Data set [14] is described as follows: Half life in human liver microsomes at 1 uM by LC-MS analysis. The class given is ADME, Microsome. In a few lines: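 Compound at 1 μM incubated at 37 °C with 1 mg/mL pooled human liver microsomes and 100 μM NADPH in 0.1 M potassium phosphate pH 7.4, after 5-min preincubation. Samples taken at 0, 5, 10, 15, 30 min and quenched in ice-cold acetonitrile with buspirone internal standard. No-NADPH controls were run. Parent measured by LC-ESI(+)-MS of [M+H+]; half-life reported.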
In general terms: Liver microsomes are a subcellular fraction often used to study metabolism.

For data set [15], the system named is Mus musculus. Nature of the data set: Induction of hypothermia in CD-1 mouse assessed as change in body temperature at 15 mg/kg, ip measured after 30 mins by thermometric method (Rvb <= 0.4 deg C). The class given is functional, organism-based. The method, boiled down:
as §1

Data set [16] concerns the target 5-hydroxytryptamine receptor 7 (Homo sapiens, UniProt P34969). Nature of the data set: Displacement of [3H]-5-CT from recombinant human 5HT7 receptor expressed in HEK293 cells measured after 1 hr by microbeta scintillation counting analysis. It counts as cell-based.
The subject of data set [17] is Mus musculus. Nature of the data set: Induction of hypothermia in CD-1 mouse assessed as change in body temperature at 5 mg/kg, ip measured after 90 mins by thermometric method. The class given is functional, organism-based. The method, boiled down: as §1
For data set [18], the system named is Mus musculus. Nature of the data set: Induction of hypothermia in CD-1 mouse assessed as change in body temperature at 20 mg/kg, ip measured after 30 mins by thermometric method. The class given is functional, organism-based. In a few lines:
as §1

Data set [19] deals with Mus musculus. Nature of the data set: Induction of hypothermia in CD-1 mouse assessed as change in body temperature at 20 mg/kg, ip measured after 120 mins by thermometric method. The class given is functional, organism-based. In a few lines:
as §1

For data set [20], the system named is Mus musculus. Nature of the data set: Induction of hypothermia in CD-1 mouse assessed as change in body temperature at 15 mg/kg, ip measured after 60 mins by thermometric method (reference value: 0.1 deg C). It counts as functional, organism-based. The method, boiled down: as §1
Data set [21] deals with Mus musculus. Nature of the data set: Induction of hypothermia in CD-1 mouse assessed as change in body temperature at 5 mg/kg, ip measured after 60 mins by thermometric method. It counts as functional, organism-based. In a few lines: as §1
The subject of data set [22] is Mus musculus. Nature of the data set: Induction of hypothermia in CD-1 mouse assessed as change in body temperature at 5 mg/kg, ip measured after 30 mins by thermometric method. It counts as functional, organism-based. The method, boiled down: as §1
Data set [23] has as its system Mus musculus. Nature of the data set: Induction of hypothermia in CD-1 mouse assessed as change in body temperature at 20 mg/kg, ip measured after 60 mins by thermometric method. The class given is functional, organism-based. The method, boiled down: as §1
Data set [24] has as its system Mus musculus. Nature of the data set: Induction of hypothermia in CD-1 mouse assessed as change in body temperature at 20 mg/kg, ip measured after 60 mins in presence of WAY100635 by thermometric method. The class given is functional, organism-based.
Data set [25] relates to Mus musculus. Nature of the data set: Induction of hypothermia in CD-1 mouse assessed as change in body temperature at 20 mg/kg, ip measured after 30 mins in presence of WAY100635 by thermometric method. The class given is functional, organism-based.
For data set [26], the system named is Mus musculus. Nature of the data set: Antidepressant-like activity in CD-1 mouse assessed as decrease in immobility time at 20 mg/kg, ip measured after 30 mins by forced swim test. The class given is functional, organism-based. The method, boiled down:
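Male CD-1 mice (23–40 g), 6–8 per dose, given test agent ip in 10% aqueous DMSO (10 mL/kg) 30 min before test. Mice were placed singly in glass cylinders (25 cm high, 10 cm diameter) holding 20 cm water at 23 °C for 6 min. Immobility (passive floating) was timed over the last 4 min after a 2-min adaptation. Analysis by Dunnett's test.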

Chain of D(2) dopamine receptor (P14416 whole entry): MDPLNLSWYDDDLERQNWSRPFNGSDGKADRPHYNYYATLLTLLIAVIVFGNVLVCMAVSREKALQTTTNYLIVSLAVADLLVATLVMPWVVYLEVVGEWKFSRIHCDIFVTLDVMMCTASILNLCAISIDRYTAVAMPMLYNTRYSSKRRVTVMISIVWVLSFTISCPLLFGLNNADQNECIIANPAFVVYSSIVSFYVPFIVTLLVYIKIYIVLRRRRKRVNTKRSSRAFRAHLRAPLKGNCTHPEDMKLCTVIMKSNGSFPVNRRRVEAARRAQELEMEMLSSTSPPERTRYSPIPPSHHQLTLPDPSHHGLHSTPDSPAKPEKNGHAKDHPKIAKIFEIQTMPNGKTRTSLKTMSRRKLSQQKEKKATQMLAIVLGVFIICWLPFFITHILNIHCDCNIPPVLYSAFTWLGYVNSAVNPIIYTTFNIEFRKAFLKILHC
Chain of 5-hydroxytryptamine receptor 2A (P28223 whole entry): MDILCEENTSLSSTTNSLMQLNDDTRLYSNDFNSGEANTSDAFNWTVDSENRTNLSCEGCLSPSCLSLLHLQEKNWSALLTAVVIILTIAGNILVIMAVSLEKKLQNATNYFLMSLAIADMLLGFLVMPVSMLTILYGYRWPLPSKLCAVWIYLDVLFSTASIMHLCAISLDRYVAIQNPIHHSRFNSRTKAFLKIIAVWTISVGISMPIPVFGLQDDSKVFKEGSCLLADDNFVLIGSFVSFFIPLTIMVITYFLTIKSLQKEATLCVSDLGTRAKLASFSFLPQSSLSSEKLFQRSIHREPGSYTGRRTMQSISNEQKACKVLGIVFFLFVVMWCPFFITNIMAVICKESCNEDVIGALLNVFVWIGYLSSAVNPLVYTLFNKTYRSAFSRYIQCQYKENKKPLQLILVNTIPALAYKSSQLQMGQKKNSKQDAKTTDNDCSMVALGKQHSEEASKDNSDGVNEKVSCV
Chain of 5-hydroxytryptamine receptor 7 (P34969 whole entry): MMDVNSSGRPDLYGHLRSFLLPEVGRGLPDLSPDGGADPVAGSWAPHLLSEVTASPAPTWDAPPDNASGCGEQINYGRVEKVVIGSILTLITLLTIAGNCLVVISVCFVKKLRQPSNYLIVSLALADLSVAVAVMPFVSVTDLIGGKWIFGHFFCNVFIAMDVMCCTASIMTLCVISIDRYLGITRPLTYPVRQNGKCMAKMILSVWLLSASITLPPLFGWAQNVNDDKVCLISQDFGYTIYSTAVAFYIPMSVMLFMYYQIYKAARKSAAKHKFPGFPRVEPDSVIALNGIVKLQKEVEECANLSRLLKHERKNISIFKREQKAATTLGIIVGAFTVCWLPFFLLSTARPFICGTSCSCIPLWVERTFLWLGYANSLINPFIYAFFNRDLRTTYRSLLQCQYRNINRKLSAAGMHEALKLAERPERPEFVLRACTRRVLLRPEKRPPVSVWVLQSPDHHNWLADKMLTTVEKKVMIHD
Chain of 5-hydroxytryptamine receptor 6 (P50406 whole entry): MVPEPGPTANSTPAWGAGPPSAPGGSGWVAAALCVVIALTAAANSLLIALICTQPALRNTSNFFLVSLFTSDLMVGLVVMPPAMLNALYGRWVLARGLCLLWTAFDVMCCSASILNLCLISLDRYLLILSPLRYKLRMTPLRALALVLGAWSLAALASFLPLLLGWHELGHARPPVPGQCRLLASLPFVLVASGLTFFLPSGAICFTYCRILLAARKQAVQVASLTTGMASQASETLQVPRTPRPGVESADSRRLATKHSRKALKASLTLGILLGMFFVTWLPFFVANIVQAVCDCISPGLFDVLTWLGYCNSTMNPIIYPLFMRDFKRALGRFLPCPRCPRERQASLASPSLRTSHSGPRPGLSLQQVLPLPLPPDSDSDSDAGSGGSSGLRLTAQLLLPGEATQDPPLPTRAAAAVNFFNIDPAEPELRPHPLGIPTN
Chain of Sodium-dependent serotonin transporter (P31652 whole entry): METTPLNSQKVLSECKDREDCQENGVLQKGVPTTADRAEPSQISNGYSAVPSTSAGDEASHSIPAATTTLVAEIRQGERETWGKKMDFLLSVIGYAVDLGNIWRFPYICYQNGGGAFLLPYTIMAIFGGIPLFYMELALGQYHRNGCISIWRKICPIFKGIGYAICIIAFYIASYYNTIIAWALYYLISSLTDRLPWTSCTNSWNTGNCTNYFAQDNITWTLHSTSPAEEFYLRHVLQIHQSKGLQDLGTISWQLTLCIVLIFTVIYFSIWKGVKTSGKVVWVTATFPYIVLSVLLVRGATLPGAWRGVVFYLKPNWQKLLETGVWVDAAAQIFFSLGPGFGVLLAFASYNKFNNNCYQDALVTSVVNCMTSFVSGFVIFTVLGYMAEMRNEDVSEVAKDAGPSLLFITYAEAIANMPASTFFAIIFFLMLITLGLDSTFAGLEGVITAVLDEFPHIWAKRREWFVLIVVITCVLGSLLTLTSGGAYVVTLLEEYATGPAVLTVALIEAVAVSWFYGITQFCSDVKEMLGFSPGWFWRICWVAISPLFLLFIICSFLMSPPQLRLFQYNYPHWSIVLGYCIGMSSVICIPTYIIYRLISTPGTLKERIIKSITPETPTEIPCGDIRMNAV

As for `COc1ccc(-c2c(=O)n(CCCCN3CCCC(c4c[nH]c5ccc(OC)cc45)C3)c(=O)n3ccccc23)cc1` (stereo unspecified), the Ki (in general, the equilibrium dissociation constant of an inhibitor or competing ligand from its target) was 0.086 µM in [1]; 0.314 µM in [2]; 11.2 µM in data set [5]; 0.062 µM in data set [10]; 0.69 µM in data set [12]; 0.958 µM in data set [16]. For the same molecule, the deltaT in data set [3] was -0.2 °C; in data set [4], 0.3 °C; in data set [6], 0.1 °C; in [7], -0.1 °C; in data set [8] it was 0.2 °C; in data set [9], 0.1 °C. Further, the deltaT in [11] was -0.2 °C; in [13], -0.6 °C; in [15] it was -0.5 °C; in data set [17], 0.2 °C; in data set [18], -2.4 °C; in data set [19], 0 °C. In addition, the deltaT is 0.2 °C in [20], 0.2 °C in data set [21], -0.2 °C in data set [22] and -1 °C in [23]. Also, in data set [14], the half-life (in general, how long it takes for the measured level to halve) at 1 µM was determined as 3.31 min.
Regarding `O=c1c(-c2ccccc2)c2ccccn2c(=O)n1CCCCN1CCCC(c2c[nH]c3ccccc23)C1` (stereo unspecified), the Ki in [1] is 0.068 µM; in data set [2], 0.433 µM; in data set [5] it was 17.7 µM; in data set [10] it was 0.022 µM; in data set [12] it was 0.435 µM; in [16], 1.11 µM. The deltaT in data set [6] is 0.1 °C; in data set [24], 0.1 °C; in data set [11] it was -0.8 °C; in data set [25], 0 °C; in data set [17] it was -0.5 °C; in [18], -0.9 °C. Further, the deltaT is 0.2 °C in [19], -0.4 °C in [21], -0.1 °C in [22] and -0.3 °C in data set [23]. In [14], this molecule displayed a half-life at 1 µM of 6.12 min. Besides, the result in [26] was inactive.
